In ChEMBL document CHEMBL1138050, “Furan-2-ylmethylene thiazolidinediones as novel, potent, and selective inhibitors of phosphoinositide 3-kinase gamma” (J Med Chem, 2006):
Activity calls are given as the source filed them. The calls are words filed in the database; no cut-off is given here.

Tests used:
[1] = target: T1, Phosphatidylinositol 4,5-bisphosphate 3-kinase catalytic subunit gamma isoform (Homo sapiens, UniProt P48736); experiment: Inhibition of human PI3Kgamma at 1 uM
How it was run: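 Primary screen of PI3Kγ lipid kinase (SPA, ATP/[γ33P]ATP with PtdIns substrate); percent inhibition at 1 µM compound.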
Target sequence in this assay (P48736 whole entry, looked up, canonical isoform): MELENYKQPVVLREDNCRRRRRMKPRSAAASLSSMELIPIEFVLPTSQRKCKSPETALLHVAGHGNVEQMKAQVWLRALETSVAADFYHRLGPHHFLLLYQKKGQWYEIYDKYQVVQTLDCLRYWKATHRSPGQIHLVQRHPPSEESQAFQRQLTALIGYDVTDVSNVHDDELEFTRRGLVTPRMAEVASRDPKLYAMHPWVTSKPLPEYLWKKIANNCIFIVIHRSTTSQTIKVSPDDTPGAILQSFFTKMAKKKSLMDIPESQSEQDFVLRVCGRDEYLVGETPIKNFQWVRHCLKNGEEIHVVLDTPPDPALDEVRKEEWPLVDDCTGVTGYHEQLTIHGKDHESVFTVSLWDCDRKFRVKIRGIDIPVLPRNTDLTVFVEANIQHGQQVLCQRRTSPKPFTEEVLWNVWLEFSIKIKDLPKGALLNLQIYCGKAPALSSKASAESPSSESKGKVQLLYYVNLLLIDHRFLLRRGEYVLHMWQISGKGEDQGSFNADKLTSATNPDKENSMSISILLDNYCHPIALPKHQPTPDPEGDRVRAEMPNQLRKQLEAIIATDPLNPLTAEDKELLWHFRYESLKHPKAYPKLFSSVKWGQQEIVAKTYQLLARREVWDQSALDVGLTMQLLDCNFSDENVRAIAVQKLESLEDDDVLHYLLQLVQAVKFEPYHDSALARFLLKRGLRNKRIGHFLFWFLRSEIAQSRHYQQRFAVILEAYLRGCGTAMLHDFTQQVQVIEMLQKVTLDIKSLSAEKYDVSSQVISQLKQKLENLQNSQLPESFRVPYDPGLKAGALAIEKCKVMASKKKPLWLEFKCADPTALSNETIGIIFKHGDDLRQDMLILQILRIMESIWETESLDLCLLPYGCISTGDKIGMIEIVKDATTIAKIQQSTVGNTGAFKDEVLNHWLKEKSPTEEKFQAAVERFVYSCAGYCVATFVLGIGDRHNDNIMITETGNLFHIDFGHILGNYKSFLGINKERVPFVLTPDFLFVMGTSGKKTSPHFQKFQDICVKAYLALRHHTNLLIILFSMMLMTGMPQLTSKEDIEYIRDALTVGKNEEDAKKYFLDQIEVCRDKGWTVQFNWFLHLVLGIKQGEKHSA

[2] = target: T1, Phosphatidylinositol 4,5-bisphosphate 3-kinase catalytic subunit gamma isoform; experiment: Inhibition of human PI3Kgamma
Target sequence in this assay (P48736 whole entry, canonical isoform): as the sequence (P48736 whole entry, looked up, canonical isoform) above

[3] = target: Phosphatidylinositol 4,5-bisphosphate 3-kinase catalytic subunit alpha isoform (Homo sapiens, UniProt P42336); experiment: Inhibition of human PI3Kalpha
Chain of Phosphatidylinositol 4,5-bisphosphate 3-kinase catalytic subunit alpha isoform (P42336 whole entry, canonical isoform): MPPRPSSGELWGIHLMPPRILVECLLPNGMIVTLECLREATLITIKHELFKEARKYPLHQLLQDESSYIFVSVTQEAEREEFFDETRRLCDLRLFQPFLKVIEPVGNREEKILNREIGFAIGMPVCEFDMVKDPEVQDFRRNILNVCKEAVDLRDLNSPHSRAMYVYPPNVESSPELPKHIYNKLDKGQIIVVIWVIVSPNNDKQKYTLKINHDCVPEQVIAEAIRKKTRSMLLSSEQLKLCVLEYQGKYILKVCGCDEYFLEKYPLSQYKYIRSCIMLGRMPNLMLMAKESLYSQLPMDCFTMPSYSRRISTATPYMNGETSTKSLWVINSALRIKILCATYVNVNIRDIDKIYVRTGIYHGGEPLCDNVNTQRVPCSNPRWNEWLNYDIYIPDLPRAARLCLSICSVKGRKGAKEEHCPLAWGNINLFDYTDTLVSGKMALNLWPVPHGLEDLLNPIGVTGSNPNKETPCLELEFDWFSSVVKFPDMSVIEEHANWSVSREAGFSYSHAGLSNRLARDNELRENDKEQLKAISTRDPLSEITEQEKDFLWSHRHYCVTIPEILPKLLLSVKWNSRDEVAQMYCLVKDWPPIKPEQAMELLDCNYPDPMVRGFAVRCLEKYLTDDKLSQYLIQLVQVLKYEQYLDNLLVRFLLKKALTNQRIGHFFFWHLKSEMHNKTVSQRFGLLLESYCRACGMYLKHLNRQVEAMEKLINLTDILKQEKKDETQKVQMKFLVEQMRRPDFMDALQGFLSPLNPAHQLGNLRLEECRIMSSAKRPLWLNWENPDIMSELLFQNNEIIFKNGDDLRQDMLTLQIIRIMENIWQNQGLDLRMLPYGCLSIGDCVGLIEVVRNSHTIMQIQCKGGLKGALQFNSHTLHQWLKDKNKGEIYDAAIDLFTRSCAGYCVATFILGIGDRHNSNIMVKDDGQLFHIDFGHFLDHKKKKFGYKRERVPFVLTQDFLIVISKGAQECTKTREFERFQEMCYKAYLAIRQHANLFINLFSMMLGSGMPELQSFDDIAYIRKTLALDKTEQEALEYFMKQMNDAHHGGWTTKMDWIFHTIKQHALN

RAW264.7 = experiment: Inhibition of C5a-mediated PKB/Akt phosphorylation in mouse Raw264 macrophage; assay type: functional, cell-based
How it was run: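 Raw-264 murine macrophages starved 3 h in serum-free medium, pretreated 30 min with inhibitor or DMSO, then stimulated 5 min with 50 nM C5a. Phospho-Ser-473 Akt measured by ELISA. Concentration-response; IC50. Mean ± standard deviation of four independent experiments done in triplicate.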

[4] = Dissociation constant, pKa of the compound; assay type: physicochemical
How it was run: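 UV-metric titration under argon at 25 ± 0.5 °C. 10 mM DMSO stock diluted into 0.15 M KCl containing 60, 50, 40 or 30 wt% MeOH, with 0.25 mM KH2PO4. Brought to pH 11.0 with 0.5 M KOH, then titrated with 0.5 M HCl to pH 4, at most 0.15 pH unit per step. UV 200-500 nm recorded after each addition; Yasuda-Shedlovsky extrapolation to zero cosolvent.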

[5] = target: T2, Phosphatidylinositol 4,5-bisphosphate 3-kinase catalytic subunit delta isoform (Homo sapiens, UniProt O00329); experiment: Inhibition of human PI3Kdelta
T2 sequence (O00329 whole entry): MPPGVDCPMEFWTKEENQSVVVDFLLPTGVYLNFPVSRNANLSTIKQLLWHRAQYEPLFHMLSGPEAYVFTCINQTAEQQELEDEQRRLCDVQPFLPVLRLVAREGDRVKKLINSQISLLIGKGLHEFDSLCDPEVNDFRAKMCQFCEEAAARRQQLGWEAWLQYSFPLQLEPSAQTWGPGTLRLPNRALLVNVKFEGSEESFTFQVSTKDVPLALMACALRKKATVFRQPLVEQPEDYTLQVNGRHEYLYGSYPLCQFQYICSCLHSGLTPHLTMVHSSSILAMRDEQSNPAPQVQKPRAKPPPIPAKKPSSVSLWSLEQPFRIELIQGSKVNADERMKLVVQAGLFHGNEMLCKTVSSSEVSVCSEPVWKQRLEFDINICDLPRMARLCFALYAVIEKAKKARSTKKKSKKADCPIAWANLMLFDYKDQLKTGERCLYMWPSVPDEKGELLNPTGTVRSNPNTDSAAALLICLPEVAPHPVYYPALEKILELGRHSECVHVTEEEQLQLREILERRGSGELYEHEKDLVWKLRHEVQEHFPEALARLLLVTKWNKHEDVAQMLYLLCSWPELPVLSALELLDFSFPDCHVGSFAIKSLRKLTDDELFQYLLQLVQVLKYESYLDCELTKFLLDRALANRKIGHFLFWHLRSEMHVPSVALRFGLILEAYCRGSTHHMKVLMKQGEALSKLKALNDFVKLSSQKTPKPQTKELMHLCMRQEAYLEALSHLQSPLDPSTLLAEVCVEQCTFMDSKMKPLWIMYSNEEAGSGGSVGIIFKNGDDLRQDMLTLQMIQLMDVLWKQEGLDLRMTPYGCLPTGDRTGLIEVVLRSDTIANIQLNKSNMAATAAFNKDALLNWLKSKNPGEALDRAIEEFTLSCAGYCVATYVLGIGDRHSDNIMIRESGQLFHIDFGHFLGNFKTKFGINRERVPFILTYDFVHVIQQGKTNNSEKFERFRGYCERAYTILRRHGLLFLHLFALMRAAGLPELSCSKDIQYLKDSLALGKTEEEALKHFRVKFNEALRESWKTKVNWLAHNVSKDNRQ

[6] = target: Phosphatidylinositol 4,5-bisphosphate 3-kinase catalytic subunit beta isoform (Homo sapiens, UniProt P42338); experiment: Inhibition of human PI3Kbeta
Chain of Phosphatidylinositol 4,5-bisphosphate 3-kinase catalytic subunit beta isoform (P42338 whole entry, canonical isoform): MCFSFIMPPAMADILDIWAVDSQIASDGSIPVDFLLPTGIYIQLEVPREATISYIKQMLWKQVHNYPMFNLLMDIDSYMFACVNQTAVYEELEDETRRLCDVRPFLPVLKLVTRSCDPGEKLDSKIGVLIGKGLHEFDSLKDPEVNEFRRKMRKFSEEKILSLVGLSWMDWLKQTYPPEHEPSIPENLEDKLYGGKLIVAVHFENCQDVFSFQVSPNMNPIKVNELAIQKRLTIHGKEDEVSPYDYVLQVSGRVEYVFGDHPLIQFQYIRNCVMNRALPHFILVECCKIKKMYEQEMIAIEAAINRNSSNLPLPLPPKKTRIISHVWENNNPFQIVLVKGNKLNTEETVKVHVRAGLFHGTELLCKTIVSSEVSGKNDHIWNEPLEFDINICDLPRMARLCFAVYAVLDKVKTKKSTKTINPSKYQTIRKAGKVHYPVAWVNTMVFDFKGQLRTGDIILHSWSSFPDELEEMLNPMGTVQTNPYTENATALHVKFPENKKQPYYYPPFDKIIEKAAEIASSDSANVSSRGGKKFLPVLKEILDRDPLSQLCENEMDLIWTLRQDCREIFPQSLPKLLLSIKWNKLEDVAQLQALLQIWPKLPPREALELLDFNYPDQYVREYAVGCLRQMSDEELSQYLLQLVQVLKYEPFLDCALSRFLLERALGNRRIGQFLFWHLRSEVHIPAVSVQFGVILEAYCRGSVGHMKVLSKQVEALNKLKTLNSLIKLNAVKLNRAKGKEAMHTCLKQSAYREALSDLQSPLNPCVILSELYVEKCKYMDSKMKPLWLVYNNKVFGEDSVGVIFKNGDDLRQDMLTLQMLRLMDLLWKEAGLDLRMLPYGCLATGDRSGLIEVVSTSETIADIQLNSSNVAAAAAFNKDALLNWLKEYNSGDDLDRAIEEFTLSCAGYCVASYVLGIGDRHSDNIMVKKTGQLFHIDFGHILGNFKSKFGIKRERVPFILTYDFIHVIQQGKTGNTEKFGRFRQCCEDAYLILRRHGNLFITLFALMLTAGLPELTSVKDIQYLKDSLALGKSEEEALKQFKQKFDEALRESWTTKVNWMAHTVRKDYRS

THP-1 [7] = experiment: Inhibition of CSF-1-induced PKB/Akt phosphorylation in THP1 cells; conditions: Homo sapiens
THP-1 [8] = experiment: Inhibition of MCP1-induced chemotaxis of THP1 cells; assay type: functional, cell-based; conditions: Homo sapiens
THP-1 [9] = experiment: Inhibition of MCP1-induced PKB/Akt phosphorylation in THP1 cells; assay type: functional, cell-based; conditions: Homo sapiens
How it was run: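 THP-1 monocytes starved 3 h in serum-free medium and pretreated with inhibitor or DMSO (15 min in methods; 20 min in figure legend). Stimulated with 100 nM MCP-1/CCL2 for 30 s, or with 50 ng/mL CSF-1 for 5 min. Phospho-Ser-473 and total Akt detected by Western blot and quantified.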

Mast cell = experiment: Inhibition of SCF-induced PKB/Akt phosphorylation in mouse mast cells at 20 uM; assay type: functional, cell-based
How it was run: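 Bone marrow mast cells from 4- to 8-week-old wild-type mice, derived ≥4 weeks in 20 ng/mL SCF plus 20 ng/mL IL-3 and confirmed c-kit+ by FACS. Cells at 2.5 × 10^6/mL starved 24 h without SCF/IL-3, preincubated 20 min with compound or 1% DMSO, stimulated 15 min at 37 °C with 20 ng/mL SCF. Fixed in 1.5% paraformaldehyde, permeabilized with 0.2% Triton X-100, phospho-Ser-473 Akt read by FACS.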

Row | SMILES | IC50 [2] [nM] | IC50 [3] [nM] | also measured
1 | O=C1NC(=O)/C(=C/c2ccc(-c3ccc(F)cc3O)s2)S1 |  |  | inhibition [1]: 4%
2 | COc1ccccc1-c1ccc(/C=C2\SC(=O)NC2=O)o1 |  |  | inhibition [1]: 44%
3 | O=C1NC(=O)/C(=C/c2ccc(-c3ccccc3Cl)o2)S1 | 20000 |  | 
4 | O=C1NC(=O)/C(=C/c2ccc(-c3ccc4c(c3)OCO4)o2)S1 | 20000 | 20000 | 
5 | O=C1NC(=S)S/C1=C\c1ccc(-c2ccc([N+](=O)[O-])cc2Br)o1 | 3600 |  | 
6 | O=C1NC(=O)/C(=C/c2ccc(-c3cccc(C(=O)O)c3)o2)S1 | 4300 |  | 
7 | O=C1NC(=O)/C(=C/c2ccc(-c3ccccc3O)o2)S1 | 30 | 330 | IC50 (RAW264.7): 810 nM; pKa [4]: 9.5; IC50 [5]: > 5000 nM; IC50 [6]: 20000 nM
8 | O=C1NC(=O)/C(=C/c2ccc(-c3ccccc3)o2)S1 | 20000 |  | 
9 | O=C1NC(=O)/C(=C/c2ccc(-c3ccccn3)o2)S1 | 110 | 185 | IC50 (RAW264.7): 3650 nM
10 | Nc1ccc([N+](=O)[O-])cc1-c1ccc(/C=C2\SC(=O)NC2=O)o1 |  |  | inhibition [1]: 18%
11 | COc1cc(F)ccc1-c1ccc(/C=C2\SC(=O)NC2=O)o1 |  |  | inhibition [1]: 11%
12 | O=C1NC(=O)/C(=C/c2ccc(-c3cc(C(=O)O)ccc3O)o2)S1 | 530 | 1350 | pKa [4]: 8.6
13 | O=C1NC(=S)S/C1=C\c1ccc(-c2cc([N+](=O)[O-])ccc2O)o1 | 200 | 600 | 
14 | O=C1NC(=O)/C(=C/c2ccc(-c3ccc(O)cc3O)o2)S1 | 20 | 190 | IC50 (RAW264.7): 3490 nM; pKa [4]: 8.7
15 | O=C1NC(=O)/C(=C/c2ccc(-c3cc(F)cc(F)c3O)s2)S1 | 29 | 340 | IC50 (RAW264.7): 1390 nM
16 | CC(=O)Nc1ccccc1-c1ccc(/C=C2\SC(=O)NC2=O)o1 |  |  | inhibition [1]: 24%
17 | O=C1NC(=O)/C(=C/c2ccc(-c3cc(O)ccc3O)o2)S1 | 20 | 100 | 
18 | O=C(O)Cc1ccccc1-c1ccc(/C=C2\SC(=O)NC2=O)o1 |  |  | inhibition [1]: 12%
19 | O=C1NC(=S)S/C1=C\c1ccc(-c2cccc(C(=O)O)c2)o1 | 920 | > 20000 | 
20 | O=C1NC(=O)/C(=C/c2ccc(-c3ccc([N+](=O)[O-])o3)o2)S1 | 20000 |  | 
21 | O=c1cc(N2CCOCC2)oc2c(-c3ccccc3)cccc12 [LY-294002] |  |  | IC50 (RAW264.7): 10000 nM; IC50 (THP-1 [7]): 1010 nM; IC50 (THP-1 [8]): 37000 nM; IC50 [5]: 1330 nM; IC50 (THP-1 [9]): 1650 nM; Activity (Mast cell): Active
22 | O=C1NC(=O)/C(=C/c2ccc(-c3ccccc3F)o2)S1 | 1200 |  | 

Row | SMILES | IC50 [2] [nM] | IC50 [3] [nM] | also measured
23 | N#Cc1ccc(O)c(-c2ccc(/C=C3\SC(=O)NC3=O)o2)c1 | 40 | 220 | pKa [4]: 7.3
24 | O=C1NC(=O)/C(=C/c2ccc(-c3cccc(O)c3)o2)S1 | 290 | 1800 | 
25 | Cc1ccc(O)c(-c2ccc(/C=C3\SC(=O)NC3=O)o2)c1 | 39 | 500 | IC50 (RAW264.7): 1060 nM; pKa [4]: 9.7
26 | O=C1NC(=O)/C(=C/c2ccc(-c3cccc4cccnc34)o2)S1 |  |  | inhibition [1]: 17%
27 | COC(=O)c1ccc(-c2ccc(/C=C3\SC(=O)NC3=O)o2)c(O)c1 | 29 | 210 | IC50 (RAW264.7): 720 nM; pKa [4]: 8.7
28 | O=C(O)Cc1cccc(-c2ccc(/C=C3\SC(=O)NC3=O)o2)c1 |  |  | inhibition [1]: 15%
29 | O=C1NC(=O)/C(=C/c2ccc(-c3ccc(O)cc3)o2)S1 | 380 | 3600 | 
30 | O=C1NC(=O)/C(=C/c2ccc(-c3cc(Cl)ccc3O)o2)S1 | 43 | 545 | pKa [4]: 8.9
31 | O=C1NC(=O)/C(=C/c2ccc(-c3ccccc3C(=O)O)o2)S1 |  |  | inhibition [1]: 4%
32 | O=C1NC(=O)/C(=C/c2ccc(-c3cccc([N+](=O)[O-])c3O)o2)S1 | 80 | 1250 | 
33 | O=C1NC(=O)/C(=C/c2ccc(-c3ccccc3O)s2)S1 |  |  | inhibition [1]: 27%
34 | O=C1NC(=O)/C(=C/c2ccc(-c3cccc([N+](=O)[O-])c3)o2)S1 |  |  | inhibition [1]: 24%
35 | O=C1NC(=O)/C(=C/c2ccc(-c3cccnc3)o2)S1 | 950 | 630 | 
36 | O=C1NC(=O)/C(=C/c2ccc(-c3cc(F)ccc3O)o2)S1 | 37 | 455 | IC50 (RAW264.7): 1710 nM; pKa [4]: 9.1
37 | COC(=O)c1cccc(-c2ccc(/C=C3\SC(=O)NC3=O)o2)c1 | 13500 |  | 
38 | O=C1NC(=O)/C(=C/c2ccc(-c3ccc(O)cc3F)o2)S1 | 260 | 1000 | 
39 | O=C1NC(=O)/C(=C/c2ccc(-c3ccoc3)o2)S1 | 840 |  | 
40 | COc1cccc(-c2ccc(/C=C3\SC(=O)NC3=O)o2)c1 | 2600 |  | 
41 | O=C1NC(=O)/C(=C/c2ccc(-c3cc(OC(F)(F)F)ccc3O)o2)S1 | 56 | 600 | IC50 (RAW264.7): 880 nM; pKa [4]: 8.7
42 | COC(=O)c1ccccc1-c1ccc(/C=C2\SC(=O)NC2=O)o1 |  |  | inhibition [1]: 2%
43 | O=C1NC(=O)/C(=C/c2ccc(-c3ccc(F)cc3F)o2)S1 | 3800 |  | 
